From article PMC2884008 (Chemistry & biology, 2010)
“Also recorded” adds a separate entry of the source. Like-named read-outs stand apart in the source and are kept apart here. Blank lines part the entries; values can stand above or below the compound they belong to.

Key:
p300 HAT = molecular target: T1, p300 HAT (Homo sapiens, UniProt Q09472, DEL1529-1560/M1652G); assay: direct radioactive 14C-acetyl-CoA transfer p300 HAT assay; type: biochemical; details: for p300 HAT inhibition, in words: analogs compared with C646
T1 sequence (Q09472 with tags, fused parts or gaps DEL1529-1560/M1652G limits assumed): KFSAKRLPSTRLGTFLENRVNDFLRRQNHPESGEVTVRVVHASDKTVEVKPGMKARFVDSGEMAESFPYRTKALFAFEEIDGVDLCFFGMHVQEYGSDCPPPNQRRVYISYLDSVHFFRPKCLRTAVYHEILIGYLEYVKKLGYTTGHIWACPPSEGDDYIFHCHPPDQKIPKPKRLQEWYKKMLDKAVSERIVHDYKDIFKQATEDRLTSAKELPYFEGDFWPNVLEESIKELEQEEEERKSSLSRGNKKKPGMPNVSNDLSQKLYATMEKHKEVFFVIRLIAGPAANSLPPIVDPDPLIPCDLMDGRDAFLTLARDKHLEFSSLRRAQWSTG

p300/CBP HAT [1] = details: read-out: Ki for p300/CBP HAT, cited from earlier work
p300/CBP HAT [2] = assay: p300 HAT inhibition, literature values; type: biochemical; details: Ki compared with C646
[3] = tested on: three melanoma and three non-small cell lung cancer lines; assay: 3H-thymidine incorporation in cancer cell line panel; type: cell-based, human; details: 24 h
In short: (§1)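 Melanoma lines were grown in DMEM and NSCLC lines in RPMI 1640, both with 10% FBS, pen-strep and L-glutamine. About 5000 cells/well at ~60% sub-confluence were attached at 37°C, then exposed 24 h with DMSO at 0.2% in every condition. 3H-thymidine was added at 10 μCi/ml final for 5 h; cells were harvested onto filters and counted. Triplicates; counts normalized to pre-treatment counts.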

[4] = tested on: C3H 10T1/2 mouse fibroblasts; assay: histone acetylation in mouse cells, western blots of SDS and acid-urea gels; type: cell-based
In short: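 C3H 10T1/2 fibroblasts were grown in DMEM/10% FCS at 37°C, 6% CO2, then made quiescent in 0.5% FCS for 18–20 h. TSA at 33 nM was added for the final 30 min where used. Histones were acid-extracted, run on SDS and acid-urea gels and western blotted.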

[5] = molecular target: PCAF histone acetyltransferase (Homo sapiens, UniProt Q92831); assay: coupled spectrophotometric PCAF assay; type: biochemical; details: compound at 10 μM
[6] = thiol adduct formation by NMR and chromatography; type: physicochemical; details: buffer conditions of the enzyme assay
[7] = molecular target: MOZ histone acetyltransferase (Homo sapiens, UniProt Q92794); assay: direct radioactive HAT assay with hMOZ; type: biochemical; details: compound at 10 μM
In short: (§2)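 Enzyme: Rtt109/Vps75 70 ng, yGcn5 15 ng, SAS 300 ng, hMOZ 1 μg. After 10 min at 30°C, reactions were started with 20 μM 12C/14C-AcCoA (1:1) and run 2–4 min. Product was resolved by Tris-Tricine SDS-PAGE and quantified by autoradiography. Duplicates.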

WM35 = assay: cell cycle analysis by propidium iodide FACS, WM35; type: cell-based, human; details: 20 μM, 24 h
In short: (§3)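 Cells were exposed to 20 μM test compound or DMSO for 24 h. More than 10^6 cells were fixed in 70% ethanol at 4°C for ≥2 h, rehydrated in PBS and stained 20 min at 37°C with PI in 0.1% Triton X-100/PBS containing RNase A. DNA content was read by flow cytometry, and the S-phase fraction was taken as the read-out.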

p300 HAT mutant R1410A = assay: C646 inhibition of p300 HAT mutant R1410A; type: biochemical; details: Ki = IC50/(S/Km+1)
p300 HAT mutant W1466F = assay: C646 inhibition of p300 HAT mutant W1466F; type: biochemical; details: Ki = IC50/(S/Km+1)
melanoma line WM35 = assay: 3H-thymidine incorporation in WM35; type: cell-based, human; details: C646 10 μM or Lys-CoA-Tat 25 μM, 24 h
In short: as §1

[8] = molecular target: Sas histone acetyltransferase (Saccharomyces cerevisiae, UniProt P40963); assay: direct radioactive HAT assay with SAS complex; type: biochemical; details: compound at 10 μM
In short: as §2

melanoma line WM983A = assay: 3H-thymidine incorporation in WM983A; type: cell-based, human; details: 24 h
In short: as §1

p300 HAT mutant T1411A = assay: C646 inhibition of p300 HAT mutant T1411A; type: biochemical; details: Ki = IC50/(S/Km+1)
WM983A = assay: cell cycle analysis by propidium iodide FACS, WM983A; type: cell-based, human; details: 20 μM, 24 h
In short: as §3

[9] = molecular target: serotonin N-acetyltransferase (Ovis aries, UniProt Q29495); assay: coupled spectrophotometric AANAT assay; type: biochemical; details: compound at 10 μM
[10] = molecular target: GCN5 histone acetyltransferase (Saccharomyces cerevisiae, UniProt Q03330); assay: direct radioactive HAT assay with yeast GCN5; type: biochemical; details: compound at 10 μM
In short: as §2

[11] = molecular target: Rtt109 histone acetyltransferase (Saccharomyces cerevisiae, UniProt Q07794); assay: direct radioactive HAT assay with Rtt109/Vps75 complex; type: biochemical; details: compound at 10 μM
In short: as §2

[12] = tested on: immortalized murine fibroblast cell line, NIH3T3; assay: 3H-thymidine incorporation in NIH3T3; type: cell-based; details: 20 μM
p300 HAT mutant Y1467F = assay: C646 inhibition of p300 HAT mutant Y1467F; type: biochemical; details: Ki = IC50/(S/Km+1)
lung cancer line H23 = assay: 3H-thymidine incorporation in H23; type: cell-based, human; details: C646 10 μM or Lys-CoA-Tat 25 μM, 24 h
In short: as §1

WM983A cells = assay: global histone H3 acetylation in WM983A cells by western blotting; type: cell-based, human; details: 6 h, increasing concentrations

PCAF histone acetyltransferase, sequence (Q92831 493-658 limits assumed): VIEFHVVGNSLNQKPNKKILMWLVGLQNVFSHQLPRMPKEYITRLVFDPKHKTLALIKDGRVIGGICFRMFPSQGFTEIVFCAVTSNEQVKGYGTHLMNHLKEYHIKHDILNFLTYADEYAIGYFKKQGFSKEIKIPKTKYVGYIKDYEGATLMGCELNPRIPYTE
Sas histone acetyltransferase, sequence (P40963 whole entry): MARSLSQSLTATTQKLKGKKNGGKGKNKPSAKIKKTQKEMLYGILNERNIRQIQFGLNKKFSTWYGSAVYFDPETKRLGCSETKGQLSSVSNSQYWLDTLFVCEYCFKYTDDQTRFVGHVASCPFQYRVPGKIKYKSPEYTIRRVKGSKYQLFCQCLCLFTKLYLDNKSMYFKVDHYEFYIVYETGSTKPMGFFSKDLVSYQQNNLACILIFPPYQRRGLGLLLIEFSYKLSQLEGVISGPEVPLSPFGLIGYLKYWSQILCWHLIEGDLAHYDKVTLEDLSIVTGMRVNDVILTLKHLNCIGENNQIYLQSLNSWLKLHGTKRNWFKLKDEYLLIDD
Sas histone acetyltransferase, sequence (Q04003 whole entry partner): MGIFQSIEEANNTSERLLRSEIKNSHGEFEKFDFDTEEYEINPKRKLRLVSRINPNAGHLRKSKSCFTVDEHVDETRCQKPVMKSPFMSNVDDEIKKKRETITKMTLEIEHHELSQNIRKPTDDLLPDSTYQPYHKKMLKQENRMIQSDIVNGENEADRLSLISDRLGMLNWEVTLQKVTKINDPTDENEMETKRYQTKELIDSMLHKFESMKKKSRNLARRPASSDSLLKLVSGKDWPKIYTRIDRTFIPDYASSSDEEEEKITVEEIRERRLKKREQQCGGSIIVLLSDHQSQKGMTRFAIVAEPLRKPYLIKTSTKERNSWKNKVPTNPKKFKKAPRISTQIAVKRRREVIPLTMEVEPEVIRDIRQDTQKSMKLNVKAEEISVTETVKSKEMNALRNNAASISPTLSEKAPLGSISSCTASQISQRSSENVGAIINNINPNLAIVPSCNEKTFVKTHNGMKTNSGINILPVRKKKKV
Sas histone acetyltransferase, sequence (Q99314 whole entry partner): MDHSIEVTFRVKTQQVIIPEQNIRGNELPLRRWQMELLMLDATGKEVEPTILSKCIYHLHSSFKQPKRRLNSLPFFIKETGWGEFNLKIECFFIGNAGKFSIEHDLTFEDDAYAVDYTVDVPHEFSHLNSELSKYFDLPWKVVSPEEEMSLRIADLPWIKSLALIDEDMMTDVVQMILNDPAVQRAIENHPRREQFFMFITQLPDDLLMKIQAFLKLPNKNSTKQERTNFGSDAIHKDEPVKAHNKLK
GCN5 histone acetyltransferase, sequence (Q03330 whole entry): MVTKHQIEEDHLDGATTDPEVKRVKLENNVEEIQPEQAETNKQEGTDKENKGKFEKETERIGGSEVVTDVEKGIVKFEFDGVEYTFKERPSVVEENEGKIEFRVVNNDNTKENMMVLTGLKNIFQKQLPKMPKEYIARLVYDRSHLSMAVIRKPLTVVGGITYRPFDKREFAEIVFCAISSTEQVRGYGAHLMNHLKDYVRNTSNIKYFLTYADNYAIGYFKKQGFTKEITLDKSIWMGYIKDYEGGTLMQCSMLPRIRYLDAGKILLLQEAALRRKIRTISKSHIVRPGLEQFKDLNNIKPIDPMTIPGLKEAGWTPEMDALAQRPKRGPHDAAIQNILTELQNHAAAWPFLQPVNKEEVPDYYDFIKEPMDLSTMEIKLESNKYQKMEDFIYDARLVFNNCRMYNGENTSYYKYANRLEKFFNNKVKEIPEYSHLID
serotonin N-acetyltransferase, sequence (Q29495 whole entry): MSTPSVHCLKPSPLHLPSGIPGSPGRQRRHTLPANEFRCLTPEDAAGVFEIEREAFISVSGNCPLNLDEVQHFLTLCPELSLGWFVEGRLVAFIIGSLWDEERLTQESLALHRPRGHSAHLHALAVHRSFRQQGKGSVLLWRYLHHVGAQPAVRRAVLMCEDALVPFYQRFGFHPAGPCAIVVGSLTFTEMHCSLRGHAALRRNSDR
Rtt109 histone acetyltransferase, sequence (Q07794 whole entry): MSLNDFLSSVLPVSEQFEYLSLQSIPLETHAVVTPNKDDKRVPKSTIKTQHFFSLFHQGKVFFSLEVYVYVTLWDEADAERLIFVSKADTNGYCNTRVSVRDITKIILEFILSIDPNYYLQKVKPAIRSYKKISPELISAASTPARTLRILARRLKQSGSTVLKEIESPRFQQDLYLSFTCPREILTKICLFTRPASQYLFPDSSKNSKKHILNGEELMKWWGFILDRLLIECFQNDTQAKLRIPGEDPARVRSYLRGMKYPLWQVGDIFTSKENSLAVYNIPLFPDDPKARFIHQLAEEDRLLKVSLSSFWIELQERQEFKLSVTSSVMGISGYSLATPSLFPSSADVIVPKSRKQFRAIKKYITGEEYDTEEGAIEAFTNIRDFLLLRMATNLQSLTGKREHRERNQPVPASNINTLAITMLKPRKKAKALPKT
Rtt109 histone acetyltransferase, sequence (P53853 whole entry partner): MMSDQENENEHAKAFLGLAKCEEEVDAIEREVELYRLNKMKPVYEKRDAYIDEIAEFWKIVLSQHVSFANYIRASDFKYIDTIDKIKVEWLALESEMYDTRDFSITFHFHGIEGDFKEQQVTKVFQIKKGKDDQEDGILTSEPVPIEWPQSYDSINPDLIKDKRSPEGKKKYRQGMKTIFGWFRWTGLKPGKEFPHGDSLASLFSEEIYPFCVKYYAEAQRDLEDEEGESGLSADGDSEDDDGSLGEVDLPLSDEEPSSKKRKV
MOZ histone acetyltransferase, sequence (Q92794 497-780 limits assumed): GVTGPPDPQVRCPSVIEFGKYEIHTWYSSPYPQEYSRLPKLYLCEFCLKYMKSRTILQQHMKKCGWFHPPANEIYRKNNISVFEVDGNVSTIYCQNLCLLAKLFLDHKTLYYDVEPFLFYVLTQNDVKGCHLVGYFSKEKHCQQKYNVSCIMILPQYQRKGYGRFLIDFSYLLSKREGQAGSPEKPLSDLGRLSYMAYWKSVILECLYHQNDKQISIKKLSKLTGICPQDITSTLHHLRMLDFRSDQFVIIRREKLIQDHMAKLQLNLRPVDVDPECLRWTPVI

Compound: CC1=NN(c2ccc(S(=O)(=O)O)cc2)C(=O)C1=Cc1ccc(-c2cc(C)c(C)cc2[N+](=O)[O-])o1 [Compound 6f]
p300 HAT inhibition, in words (p300 HAT): well tolerated

Compound: CC(=O)N[C@@H](CCCCNC(=O)CSCCNC(=O)CCNC(=O)[C@H](O)C(C)(C)COP(=O)(O)OP(=O)(O)OC[C@H]1O[C@@H](n2cnc3c(N)ncnc32)[C@H](O)[C@@H]1OP(=O)(O)O)C(N)=O [Lys-CoA]
Ki (p300/CBP HAT [1]; ref Lau et al., 2000): 0.02 µM
fold more potent than C646 (p300/CBP HAT [2]): 20 fold

p300 HAT inhibition, in words (p300 HAT): lack p300 inhibitory properties
Compound: Ac-Asp-Asp-Asp-Asp-Tat [Ac-DDDD-Tat, reference compound]
3H-thymidine incorporation, control compounds [3]: no effects

Compound: COc1ccc(C(=O)C2=C3OC(C)(C)[C@@H](CC=C(C)C)C[C@@]34C[C@@H](CC=C(C)C)C(C)(C)[C@@](CC=C(C)C)(C2=O)C4=O)cc1O [LTK14]
Ki (p300/CBP HAT [1]; ref Mantelingu et al., 2007, Arif et al., 2009): 5.1 µM
fold weaker than C646 (p300/CBP HAT [2]): about 12 fold

Compound: CC(/C=C/C(=O)NO)=C\[C@@H](C)C(=O)c1ccc(N(C)C)cc1 [TSA, trichostatin A, reference compound]
H3 and H4 acetylation after HDAC inhibitor ([4]; TSA 33 nM, 30 min): increased H3 and H4 acetylation

Compound: CC1=NN(c2cccc(C(=O)O)c2)C(=O)C1=Cc1ccc(-c2cc(C)c(C)cc2[N+](=O)[O-])o1 [Compound 6e]
p300 HAT inhibition, in words (p300 HAT): well tolerated

p300 HAT inhibition, in words (p300 HAT): substantial reduction in potency
Compound: CC1=NN(c2ccc(C(=O)O)cc2)C(=O)C1=Cc1ccc(-c2cc(C)c(C)cc2CO)o1 [Compound 6l]

Compound: CC1=NN(c2ccc(C(N)=O)cc2)C(=O)C1=Cc1ccc(-c2cc(C)c(C)cc2[N+](=O)[O-])o1 [Compound 6a]
p300 HAT inhibition, in words (p300 HAT): well tolerated

weakening of p300 inhibitory potency compared with C646 (p300 HAT; relative IC50 referenced to C646): > 15 fold
Compound: COC(=O)c1ccc(N2N=C(C)C(=Cc3ccc(-c4cc(C)c(C)cc4[N+](=O)[O-])o3)C2=O)cc1 [Compound 6h]

Compound: COC(=O)c1cccc(N2N=C(C)C(=Cc3ccc(-c4cc(C)c(C)cc4[N+](=O)[O-])o3)C2=O)c1 [Compound 6i]
p300 HAT inhibition, in words (p300 HAT): well tolerated

Compound: CC1=NN(c2ccc(S(N)(=O)=O)cc2)C(=O)C1=Cc1ccc(-c2cc(C)c(C)cc2[N+](=O)[O-])o1 [Compound 6g]
p300 HAT inhibition, in words (p300 HAT): well tolerated

inhibition of PCAF [5]: less than 10%
thiol adduct formation with DTT or beta-mercaptoethanol [6]: no evidence of reaction
inhibition of MOZ [7]: less than 10%
increase of apparent Ki versus wild type p300 (p300 HAT mutant R1410A): at least 2 fold
increase of apparent Ki versus wild type p300 (p300 HAT mutant W1466F): 7 fold
inhibition of Sas [8]: less than 10%
IC50 (melanoma line WM983A; read-out: IC50 for 3H-thymidine incorporation): 10 to 20 µM
increase of apparent Ki versus wild type p300 (p300 HAT mutant T1411A): at least 2 fold
inhibition of serotonin N-acetyltransferase [9]: less than 10%
inhibition of GCN5 [10]: less than 10%
inhibition of Rtt109 [11]: less than 10%
increase of apparent Ki versus wild type p300 (p300 HAT mutant Y1467F): at least 2 fold
Compound: CC1=NN(c2ccc(C(=O)O)cc2)C(=O)/C1=C\c1ccc(-c2cc(C)c(C)cc2[N+](=O)[O-])o1 [Compound C646]
3H-thymidine incorporation ([3]; C646 10 μM): capable of reducing; also recorded: Two out of three non-small cell lung adenocarcinoma cell lines demonstrate significant growth inhibition
cell cycle effect (WM35): G1-S cell cycle arrest; also recorded: decrease in %S phase
basal acetylation levels of H3 and H4 ([4]; 25 μM, 1-3 h, H3K9ac, H4K12ac): slightly diminished; also recorded: reduces histone H3 and H4 acetylation levels
TSA-inducible acetylation of H3 and H4 ([4]; 25 μM, 1-3 h before TSA (33 nM, final 30 min)): virtually completely inhibits; also recorded: abrogates TSA-induced acetylation
3H-thymidine incorporation (melanoma line WM35): quite susceptible
cell proliferation via 3H-thymidine incorporation (melanoma line WM983A; up to 20 μM): inhibits WM983A melanoma cell proliferation
cell cycle effect (WM983A): G1-S cell cycle arrest; also recorded: decrease in %S phase
3H-thymidine incorporation / cell proliferation [12]: not inhibited; also recorded: does not have a significant inhibitory effect
3H-thymidine incorporation (lung cancer line H23): quite susceptible
global histone H3 acetylation (WM983A cells): dose-dependent reduction; also recorded: blocks H3 acetylation
